In ChEMBL document CHEMBL5653631, “A Potent and Selective ULK1 Inhibitor Suppresses Autophagy and Sensitizes Cancer Cells to Nutrient Stress” (iScience, 2018):

How the values were obtained:
[1] = biological target: T1, Dual specificity protein kinase TTK (Homo sapiens) (UniProt P33981); assay: Inhibition of human recombinant TTK at 500 nM related to control ULK1
T1 sequence (whole entry): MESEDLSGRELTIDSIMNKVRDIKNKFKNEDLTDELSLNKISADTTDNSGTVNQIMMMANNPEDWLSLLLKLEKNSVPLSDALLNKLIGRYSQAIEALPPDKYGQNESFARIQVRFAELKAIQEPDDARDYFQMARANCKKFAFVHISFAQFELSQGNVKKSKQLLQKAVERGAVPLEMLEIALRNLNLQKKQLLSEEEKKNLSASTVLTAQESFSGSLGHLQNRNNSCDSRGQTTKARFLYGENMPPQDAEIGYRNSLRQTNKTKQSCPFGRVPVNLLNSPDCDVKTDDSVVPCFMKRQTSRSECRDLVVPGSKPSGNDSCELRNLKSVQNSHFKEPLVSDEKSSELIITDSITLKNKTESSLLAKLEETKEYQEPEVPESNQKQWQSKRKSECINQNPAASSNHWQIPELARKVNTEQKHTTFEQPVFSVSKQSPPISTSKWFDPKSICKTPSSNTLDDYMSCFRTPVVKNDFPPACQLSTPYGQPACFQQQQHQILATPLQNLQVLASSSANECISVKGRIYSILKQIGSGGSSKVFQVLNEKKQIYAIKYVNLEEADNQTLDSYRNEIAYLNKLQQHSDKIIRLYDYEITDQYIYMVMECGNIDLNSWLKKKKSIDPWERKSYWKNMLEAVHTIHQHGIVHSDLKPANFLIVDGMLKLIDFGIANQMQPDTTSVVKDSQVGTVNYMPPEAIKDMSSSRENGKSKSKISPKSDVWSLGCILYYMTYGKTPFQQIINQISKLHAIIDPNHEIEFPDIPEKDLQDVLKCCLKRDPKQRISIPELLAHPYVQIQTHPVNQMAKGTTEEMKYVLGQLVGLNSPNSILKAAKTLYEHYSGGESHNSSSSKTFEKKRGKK

[2] = biological target: T2, Serine/threonine-protein kinase BRSK1 (Homo sapiens) (UniProt Q8TDC3); assay: Inhibition of human recombinant BRSK1 at 500 nM in presence of ATP by radiometric assay relative to control
T2 sequence (whole entry): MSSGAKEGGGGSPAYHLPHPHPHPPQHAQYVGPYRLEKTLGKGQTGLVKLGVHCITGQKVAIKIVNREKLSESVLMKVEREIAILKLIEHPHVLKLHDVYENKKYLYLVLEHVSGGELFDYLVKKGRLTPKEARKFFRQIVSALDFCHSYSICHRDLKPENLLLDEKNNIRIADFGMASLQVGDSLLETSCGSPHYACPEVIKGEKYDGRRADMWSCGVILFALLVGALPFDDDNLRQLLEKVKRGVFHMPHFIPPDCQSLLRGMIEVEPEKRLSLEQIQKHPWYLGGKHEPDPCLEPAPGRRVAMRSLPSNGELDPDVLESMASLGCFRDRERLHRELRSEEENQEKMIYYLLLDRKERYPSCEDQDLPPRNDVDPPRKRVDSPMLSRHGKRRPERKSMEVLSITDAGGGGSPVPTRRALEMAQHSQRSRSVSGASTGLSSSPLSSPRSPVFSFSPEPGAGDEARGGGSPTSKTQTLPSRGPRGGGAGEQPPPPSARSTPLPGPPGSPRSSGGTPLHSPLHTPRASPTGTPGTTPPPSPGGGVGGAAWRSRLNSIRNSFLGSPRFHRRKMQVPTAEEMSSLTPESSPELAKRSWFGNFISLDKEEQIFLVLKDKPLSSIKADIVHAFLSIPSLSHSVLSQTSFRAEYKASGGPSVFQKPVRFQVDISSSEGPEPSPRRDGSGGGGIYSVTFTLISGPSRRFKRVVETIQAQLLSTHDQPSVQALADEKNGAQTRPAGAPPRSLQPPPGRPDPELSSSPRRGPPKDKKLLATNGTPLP
How it was run: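 Recombinant human kinase panel (327 kinases) run as radiometric activity assays, each kinase in duplicate at one compound concentration. Activity remaining expressed relative to vehicle control; percent inhibition taken as 100% minus % activity remaining.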

[3] = biological target: T3, Inhibitor of nuclear factor kappa-B kinase subunit epsilon (Homo sapiens) (UniProt Q14164); assay: Inhibition of human recombinant IKKe at 15 nM in presence of ATP by radiometric assay relative to control
T3 sequence (whole entry): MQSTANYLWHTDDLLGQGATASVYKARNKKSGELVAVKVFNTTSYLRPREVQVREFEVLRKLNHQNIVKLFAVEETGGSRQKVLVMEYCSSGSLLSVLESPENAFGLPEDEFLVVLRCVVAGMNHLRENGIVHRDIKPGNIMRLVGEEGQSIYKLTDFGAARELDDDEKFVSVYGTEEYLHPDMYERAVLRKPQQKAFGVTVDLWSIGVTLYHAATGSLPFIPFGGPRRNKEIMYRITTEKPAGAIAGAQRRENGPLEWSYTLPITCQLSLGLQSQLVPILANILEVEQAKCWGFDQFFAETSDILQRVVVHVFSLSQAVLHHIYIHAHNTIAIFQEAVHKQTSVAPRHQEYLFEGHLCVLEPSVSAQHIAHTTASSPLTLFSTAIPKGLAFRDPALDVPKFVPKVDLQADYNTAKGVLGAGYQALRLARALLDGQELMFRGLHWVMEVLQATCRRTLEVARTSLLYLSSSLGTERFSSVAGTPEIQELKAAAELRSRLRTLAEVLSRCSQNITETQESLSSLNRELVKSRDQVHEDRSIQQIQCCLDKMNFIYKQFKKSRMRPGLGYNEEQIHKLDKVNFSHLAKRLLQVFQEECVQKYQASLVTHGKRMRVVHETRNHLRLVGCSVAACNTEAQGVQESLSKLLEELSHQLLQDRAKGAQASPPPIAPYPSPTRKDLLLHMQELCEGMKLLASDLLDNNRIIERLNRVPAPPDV

For `CNC(=O)c1ccccc1Oc1nc(Nc2cc(OC)c(OC)c(OC)c2)ncc1Br`, the fold change (FC) [1] was 0.15 and the inhibition [2] was 2%.

Work on `CC(C)[C@H](NC(=O)c1cc(-c2cnn3cc(-c4ccc(OCCN5CCCCC5)cc4)cnc23)cs1)C(F)(F)F` yielded an inhibition [3] of 75%.
